How the values were obtained:
[1] = biological target: D(1A) dopamine receptor (Rattus norvegicus, UniProt P18901); experiment: Binding affinity against Dopamine receptor D1 from rat brain corpus striatal preparations using [3H]SCH-23390
[2] = biological target: D(2) dopamine receptor (Rattus norvegicus, UniProt P61169); experiment: Binding affinity against Dopamine receptor D2 from rat brain corpus striatal preparations using [3H]spiperone
[3] = biological target: Dopamine receptor; experiment: Binding affinity against dopamine agonist sites from rat brain corpus striatal preparations using [3H]ADTN
[4] = system: Rattus norvegicus; experiment: Stereotyped behavior in rat induced by Aporphines after ip administration at 0.3 mg/kg dose; type: functional; conditions: route intraperitoneal
In short: (§1)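 Aporphine given ip to rats (doses 0.3–3.0 mg/kg; saline as 0). Stereotyped behavior rated every 10 min for 1 h. Mean stereotypy score, maximum 18.0, ± SEM, N = 6. Student's t test, p < 0.05.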

[5] = system: Rattus norvegicus; experiment: Stereotyped behavior in rat induced by Aporphines after ip administration at 0 mg/kg dose; type: functional; conditions: route intraperitoneal; in short: as §1
[6] = system: Rattus norvegicus; experiment: Stereotyped behavior in rat induced by Aporphines after ip administration at 1.0 mg/kg dose; type: functional; conditions: route intraperitoneal; in short: as §1
[7] = system: Rattus norvegicus; experiment: Stereotyped behavior in rat induced by Aporphines after ip administration at 3.0 mg/kg dose; type: functional; conditions: route intraperitoneal; in short: as §1
[8] = system: Rattus norvegicus; experiment: Effect (0.3 mg/kg) on motor arousal induced by apomorphine; type: functional
In short: (§2)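 Rats received test enantiomer ip immediately before apomorphine (0.3 mg/kg). They were then placed in a microcomputer-controlled electronic activity monitor for 1 h. Read-out was activity counts per hour, mean ± SEM, N = 6. Comparison was against a saline + apomorphine control by Student's t test.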

[9] = system: Rattus norvegicus; experiment: Effect on motor arousal induced by apomorphine (0.3 mg/kg) expressed as percent control; type: functional; in short: as §2
[10] = system: Rattus norvegicus; experiment: Effect (3 mg/kg) on motor arousal induced by apomorphine; type: functional; in short: as §2
[11] = system: Rattus norvegicus; experiment: Effect (3 mg/kg) on motor arousal induced by apomorphine (0.3 mg/kg) expressed as percent control; type: functional; in short: as §2
[12] = system: Rattus norvegicus; experiment: Effect (1 mg/kg) on motor arousal induced by apomorphine (0.3 mg/kg); type: functional; in short: as §2
[13] = system: Rattus norvegicus; experiment: Effect (3 mg/kg) on motor arousal induced by apomorphine (0.3 mg/kg); type: functional; in short: as §2
[14] = system: Rattus norvegicus; experiment: Effect (10 mg/kg) on motor arousal induced by apomorphine (0.3 mg/kg) expressed as percent control; type: functional; in short: as §2
[15] = system: Rattus norvegicus; experiment: Effect (1 mg/kg) on motor arousal induced by apomorphine (0.3 mg/kg) expressed as percent control; type: functional; in short: as §2

Sequence of D(2) dopamine receptor (P61169 whole entry): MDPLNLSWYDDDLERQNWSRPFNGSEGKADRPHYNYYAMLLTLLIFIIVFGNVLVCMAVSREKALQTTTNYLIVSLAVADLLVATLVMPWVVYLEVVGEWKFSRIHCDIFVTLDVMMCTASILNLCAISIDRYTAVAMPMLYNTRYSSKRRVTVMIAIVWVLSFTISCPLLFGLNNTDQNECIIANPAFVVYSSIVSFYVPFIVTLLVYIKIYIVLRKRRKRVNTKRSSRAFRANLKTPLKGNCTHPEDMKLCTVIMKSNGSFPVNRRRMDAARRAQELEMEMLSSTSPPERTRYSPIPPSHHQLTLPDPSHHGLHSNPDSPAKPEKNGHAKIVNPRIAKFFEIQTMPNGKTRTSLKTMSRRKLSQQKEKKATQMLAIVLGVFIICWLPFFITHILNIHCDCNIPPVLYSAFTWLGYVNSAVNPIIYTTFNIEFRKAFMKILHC
Sequence of D(1A) dopamine receptor (P18901 whole entry): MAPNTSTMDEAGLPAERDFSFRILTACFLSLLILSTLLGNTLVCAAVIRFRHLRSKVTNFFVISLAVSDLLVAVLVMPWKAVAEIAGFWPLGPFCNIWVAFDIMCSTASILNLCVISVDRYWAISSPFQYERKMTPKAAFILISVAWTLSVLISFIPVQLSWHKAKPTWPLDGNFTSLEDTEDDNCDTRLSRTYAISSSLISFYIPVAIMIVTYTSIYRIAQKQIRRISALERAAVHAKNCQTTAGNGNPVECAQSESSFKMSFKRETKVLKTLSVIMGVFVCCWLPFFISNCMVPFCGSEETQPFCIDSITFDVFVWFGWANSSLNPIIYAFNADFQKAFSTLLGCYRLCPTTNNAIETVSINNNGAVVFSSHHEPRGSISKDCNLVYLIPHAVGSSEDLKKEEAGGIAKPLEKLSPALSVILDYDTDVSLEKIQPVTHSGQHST

Row | SMILES | Ki [1] [nM] | Ki [2] [nM] | Ki [3] [nM] | Activity [4] | Activity [5] | Activity [6] | Activity [7] | Activity [8] | Control [9] [%] | Activity [10] | Control [11] [%] | Activity [12] | Activity [13] | Control [14] [%] | Control [15] [%]
1 | CCCN1CCc2cccc3c2[C@H]1Cc1ccccc1-3 | 340 | 2.4 | 1.1 | – | – | – | – | – | – | – | – | – | – | – | –
2 | CCCN1CCc2cccc3c2[C@@H]1Cc1ccccc1-3 | 1340 | 115 | 278 | – | – | – | – | – | – | – | – | – | – | – | –
3 | CN1CCc2cccc3c2[C@H]1Cc1ccc(O)c(O)c1-3 [APOMORPHINE] | – | – | – | 9.7 | 0.8 | 12.7 | 17.5 | 505 | 100 | – | – | – | – | – | –
4 | CCCN1CCc2cccc3c2[C@H]1Cc1cccc(O)c1-3 | – | – | – | 5.7 | 0.8 | 9.5 | 13.8 | – | – | 764 | 151 | – | – | – | –
5 | CCCN1CCc2cccc3c2[C@@H]1Cc1cccc(O)c1-3 | – | – | – | 0.6 | 0.8 | 1.7 | 1.3 | – | – | – | 43 | 410 | 218 | 21 | 81

From ChEMBL document CHEMBL1124155, “Synthesis and dopamine agonist and antagonist effects of (R)-(-)- and (S)-(+)-11-hydroxy-N-n-propylnoraporphine” (J Med Chem, 1988)
